Laboratory results as given in ChEMBL document CHEMBL4425092, “ent-Labdane Diterpenoids from the Aerial Parts of Eupatorium obtusissmum” (2016).

What was measured:
Assay type in all cases: functional
[1] = system: HeLa; assay: Antiproliferative activity against human HeLa cells after 48 hrs by sulforhodamine B assay
Summary of the method: (§1)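 Cells seeded at 2500 per well and treated from day 1 after plating for 48 h, in triplicate, at dilutions over 0.001–100 μM. Stocks were made in DMSO at 400× the top final concentration, and vehicle controls received 0.25% v/v DMSO. Cells were fixed with ice-cold TCA for 60 min at 4 °C, then stained with SRB. OD was read at 530 nm, corrected for medium-only background, and GI50 was calculated by NCI formulas.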

[2] = system: HBL-100; assay: Antiproliferative activity against human HBL100 cells after 48 hrs by sulforhodamine B assay; conditions: HBL-100, 48 h; summary of the method: as §1
[3] = system: A549; assay: Antiproliferative activity against human A549 cells after 48 hrs by sulforhodamine B assay; conditions: A549, 48 h; summary of the method: as §1
[4] = system: SW1573; assay: Antiproliferative activity against human SW1573 cells after 48 hrs by sulforhodamine B assay; conditions: SW1573, 48 h
Summary of the method: (§2)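 Plating was at 5000 cells per well, with 48 h drug exposure starting on day 1, in triplicate, at dilutions spanning 0.001–100 μM. DMSO stocks were 400× the top final concentration, and vehicle controls received 0.25% v/v DMSO. Cells were fixed with cold TCA for 60 min at 4 °C, and growth was measured by SRB. Absorbance at 530 nm was corrected for medium-only blank wells, and GI50 was derived by NCI formulas.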

[5] = system: T47D; assay: Antiproliferative activity against human T47D cells after 48 hrs by sulforhodamine B assay; summary of the method: as §2
[6] = system: WiDr; assay: Antiproliferative activity against human WiDr cells after 48 hrs by sulforhodamine B assay; summary of the method: as §2

| GI50 [1] | GI50 [3] | GI50 [4] | GI50 [5] | Structure (SMILES) | GI50 [2] | GI50 [6] |
| --- | --- | --- | --- | --- | --- | --- |
| 62 µM | 44 µM | > 100 µM | > 100 µM | C=C1CC[C@@H]2C(C)(C)[C@@H](O)CC[C@@]2(C)[C@@H]1C[C@H]1OC(=O)C=C1C | > 100 µM | > 100 µM |
| > 100 µM | > 100 µM | > 100 µM | > 100 µM | CC1=CC(=O)O[C@@H]1C[C@@H]1[C@@H](C)C(=O)C[C@@H]2C(C)(C)[C@H](O)CC[C@@]12C | > 100 µM | > 100 µM |
| > 100 µM | > 100 µM | > 100 µM | > 100 µM | CC1=CC(=O)O[C@H]1C[C@@H]1[C@@H](C)C(=O)C[C@@H]2C(C)(C)[C@@H](O)CC[C@@]12C | > 100 µM | > 100 µM |
| 62 µM | 59 µM | > 100 µM | > 100 µM | C=C1CC[C@@H]2C(C)(C)[C@H](O)CC[C@@]2(C)[C@@H]1C[C@H]1OC(=O)C=C1C | > 100 µM | > 100 µM |
| > 100 µM | > 100 µM | > 100 µM | > 100 µM | CC1=CC(=O)O[C@@H]1C[C@@H]1[C@@H](C)C(=O)C[C@@H]2C(C)(C)[C@@H](O)CC[C@@]12C | > 100 µM | > 100 µM |
| 19 µM | 23 µM | 57 µM | 24 µM | C=C1[C@@H](OC(C)=O)C[C@@H]2C(C)(C)[C@@H](O)CC[C@@]2(C)[C@@H]1C[C@H]1OC(=O)C=C1C | 35 µM | 32 µM |
| 3 µM | 0.7 µM | 15 µM | 22 µM | COc1cc([C@@H]2c3cc4c(cc3[C@@H](O[C@@H]3O[C@@H]5CO[C@@H](C)O[C@H]5[C@H](O)[C@H]3O)[C@H]3COC(=O)[C@H]23)OCO4)cc(OC)c1O [ETOPOSIDE] | 2.3 µM | 23 µM |
